Experimental findings from ChEMBL document CHEMBL1158538, “(-)-Menthylamine derivatives as potent and selective antagonists of transient receptor potential melastatin type-8 (TRPM8) channels” (Bioorg Med Chem Lett, 2010) are described below.

Test [1] addresses T1, Transient receptor potential cation channel subfamily M member 8 (Rattus norvegicus, UniProt Q8R455). Nature of the test: Antagonist activity at rat TRMP8 receptor expressed in HEK293 cells assessed as icilin-induced calcium elevation. Format: functional, cell-based. An outline of the steps: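 HEK-293 cells stably expressing rat TRPM8 received compound 5 min before icilin (0.25 µM). Inhibition of the intracellular Ca2+ elevation was measured. IC50 given as mean ± SEM of N = 3.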

The target of test [2] is T1, Transient receptor potential cation channel subfamily M member 8. Nature of the test: Antagonist activity at rat TRMP8 receptor expressed in HEK293 cells assessed as menthol-induced calcium elevation. The test is classed as functional, cell-based. The gist of the method:
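Rat TRPM8-transfected HEK-293 cells were pretreated with compound for 5 min, then challenged with menthol (20 µM). Block of the Ca2+ rise gave IC50 (means ± SEM, N = 3).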

The target in test [3] is T2, Transient receptor potential cation channel subfamily V member 1 (Homo sapiens, UniProt Q8NER1). Briefly: Agonist activity at human TRPV1 receptor expressed in HEK293 cells assessed as intracellular calcium stimulation relative to inomycin. The test is classed as functional, cell-based. The gist of the method: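 Ca2+ elevation in HEK-293 cells stably expressing human TRPV1, expressed as percent of the ionomycin ([…]) response. Not measurable if below 10%. Mean ± SEM, N = 3.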
T2 sequence (Q8NER1 whole entry): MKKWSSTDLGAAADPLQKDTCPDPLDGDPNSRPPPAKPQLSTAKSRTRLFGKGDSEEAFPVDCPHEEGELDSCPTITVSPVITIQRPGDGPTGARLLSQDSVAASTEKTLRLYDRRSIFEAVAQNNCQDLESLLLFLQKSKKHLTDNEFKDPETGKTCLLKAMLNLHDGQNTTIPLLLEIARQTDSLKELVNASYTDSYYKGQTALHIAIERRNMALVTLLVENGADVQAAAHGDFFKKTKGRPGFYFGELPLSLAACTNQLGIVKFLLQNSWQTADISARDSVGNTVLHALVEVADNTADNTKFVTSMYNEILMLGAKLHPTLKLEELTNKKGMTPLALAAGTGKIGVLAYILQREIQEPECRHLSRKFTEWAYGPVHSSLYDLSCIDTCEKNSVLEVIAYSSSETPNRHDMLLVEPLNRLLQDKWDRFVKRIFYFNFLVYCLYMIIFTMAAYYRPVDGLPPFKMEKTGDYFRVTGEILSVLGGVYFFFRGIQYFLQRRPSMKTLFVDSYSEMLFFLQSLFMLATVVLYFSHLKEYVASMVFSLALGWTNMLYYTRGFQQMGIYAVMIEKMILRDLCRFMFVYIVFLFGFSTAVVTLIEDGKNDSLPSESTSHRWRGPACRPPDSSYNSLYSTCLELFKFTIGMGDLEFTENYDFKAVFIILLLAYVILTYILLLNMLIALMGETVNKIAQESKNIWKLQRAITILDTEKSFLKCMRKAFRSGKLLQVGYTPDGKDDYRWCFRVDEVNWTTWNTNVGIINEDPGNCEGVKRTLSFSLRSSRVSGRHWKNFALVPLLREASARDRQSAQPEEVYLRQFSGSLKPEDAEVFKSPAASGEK

Test [4] deals with Transient receptor potential cation channel subfamily A member 1 (Rattus norvegicus, UniProt Q6RI86). Nature of the test: Agonist activity at rat TRPA1 receptor expressed in HEK293 cells assessed as intracellular calcium stimulation. Format: functional, cell-based. An outline of the steps: (§1)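 Stably transfected HEK-293 lines (human TRPV1 or rat TRPA1) exposed to compound; rise in intracellular Ca2+ recorded. Non-transfected HEK-293 cells served as control. EC50 reported as mean ± SEM, N = 3.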
Sequence of Transient receptor potential cation channel subfamily A member 1 (Q6RI86 whole entry): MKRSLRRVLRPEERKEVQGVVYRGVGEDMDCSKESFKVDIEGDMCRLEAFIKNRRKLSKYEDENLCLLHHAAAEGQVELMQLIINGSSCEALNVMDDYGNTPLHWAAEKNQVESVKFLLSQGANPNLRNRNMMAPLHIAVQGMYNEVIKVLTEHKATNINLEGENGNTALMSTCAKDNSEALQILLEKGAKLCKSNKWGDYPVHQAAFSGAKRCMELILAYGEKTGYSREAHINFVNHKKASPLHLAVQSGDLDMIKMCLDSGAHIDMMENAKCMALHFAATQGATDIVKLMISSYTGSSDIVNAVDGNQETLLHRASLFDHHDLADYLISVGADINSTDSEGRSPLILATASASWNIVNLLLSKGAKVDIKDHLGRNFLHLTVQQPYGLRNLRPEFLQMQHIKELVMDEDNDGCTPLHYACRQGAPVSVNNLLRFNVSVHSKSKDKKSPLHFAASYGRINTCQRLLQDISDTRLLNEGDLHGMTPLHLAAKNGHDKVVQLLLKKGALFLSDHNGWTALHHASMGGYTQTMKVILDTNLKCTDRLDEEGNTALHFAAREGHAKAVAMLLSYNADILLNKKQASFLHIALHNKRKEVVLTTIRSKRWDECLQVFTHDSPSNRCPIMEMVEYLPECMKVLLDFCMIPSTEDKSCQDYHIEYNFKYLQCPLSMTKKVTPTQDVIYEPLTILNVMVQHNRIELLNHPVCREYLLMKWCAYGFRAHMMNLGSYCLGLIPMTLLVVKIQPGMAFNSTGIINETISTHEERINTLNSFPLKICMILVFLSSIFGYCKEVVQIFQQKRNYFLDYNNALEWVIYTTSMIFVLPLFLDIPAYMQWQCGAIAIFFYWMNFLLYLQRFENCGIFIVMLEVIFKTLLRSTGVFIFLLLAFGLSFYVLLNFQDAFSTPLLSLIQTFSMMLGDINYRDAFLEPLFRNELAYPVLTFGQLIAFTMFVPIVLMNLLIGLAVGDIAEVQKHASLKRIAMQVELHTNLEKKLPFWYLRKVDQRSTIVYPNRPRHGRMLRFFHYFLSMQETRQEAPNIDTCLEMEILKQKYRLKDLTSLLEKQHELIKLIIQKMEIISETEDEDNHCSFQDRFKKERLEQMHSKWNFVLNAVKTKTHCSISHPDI

For test [5], the target named is Transient receptor potential cation channel subfamily A member 1 (Rattus norvegicus) (UniProt Q6RI86). Briefly: Agonist activity at rat TRPA1 receptor expressed in HEK293 cells assessed as intracellular calcium stimulation relative to isothiocyanate. Format: functional, cell-based. An outline of the steps: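 Intracellular Ca2+ rise in HEK-293 cells stably transfected with rat TRPA1, given as percent of the response to allyl isothiocyanate (100 µM). Efficacy under 10% scored not measurable. N = 3, mean ± SEM.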
Sequence of Transient receptor potential cation channel subfamily A member 1 (Rattus norvegicus) (Q6RI86 whole entry): as above

Test [6] addresses T2, Transient receptor potential cation channel subfamily V member 1. Briefly: Agonist activity at human TRPV1 receptor expressed in HEK293 cells assessed as intracellular calcium stimulation. Format: functional, cell-based. An outline of the steps: as §1
For test [7], the system named is LNCaP. Briefly: Induction of apoptosis in human LNCAP cells assessed as caspase 3/7 release at 1 uM. Format: functional. The gist of the method: (§2)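 Prostate carcinoma cells (LNCaP, high TRPM8; DU-145, negligible TRPM8) were treated at 1 µM. Apoptosis was read as caspase 3/7 release in arbitrary units. Anti-FAS antibody plus camptothecin served as reference. Means ± SD, N = 3 experiments.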

For test [8], the system named is DU-145. Briefly: Induction of apoptosis in human DU145 cells assessed as caspase 3/7 release at 1 uM. Format: functional. The gist of the method: as §2

T1 sequence (Q8R455 whole entry): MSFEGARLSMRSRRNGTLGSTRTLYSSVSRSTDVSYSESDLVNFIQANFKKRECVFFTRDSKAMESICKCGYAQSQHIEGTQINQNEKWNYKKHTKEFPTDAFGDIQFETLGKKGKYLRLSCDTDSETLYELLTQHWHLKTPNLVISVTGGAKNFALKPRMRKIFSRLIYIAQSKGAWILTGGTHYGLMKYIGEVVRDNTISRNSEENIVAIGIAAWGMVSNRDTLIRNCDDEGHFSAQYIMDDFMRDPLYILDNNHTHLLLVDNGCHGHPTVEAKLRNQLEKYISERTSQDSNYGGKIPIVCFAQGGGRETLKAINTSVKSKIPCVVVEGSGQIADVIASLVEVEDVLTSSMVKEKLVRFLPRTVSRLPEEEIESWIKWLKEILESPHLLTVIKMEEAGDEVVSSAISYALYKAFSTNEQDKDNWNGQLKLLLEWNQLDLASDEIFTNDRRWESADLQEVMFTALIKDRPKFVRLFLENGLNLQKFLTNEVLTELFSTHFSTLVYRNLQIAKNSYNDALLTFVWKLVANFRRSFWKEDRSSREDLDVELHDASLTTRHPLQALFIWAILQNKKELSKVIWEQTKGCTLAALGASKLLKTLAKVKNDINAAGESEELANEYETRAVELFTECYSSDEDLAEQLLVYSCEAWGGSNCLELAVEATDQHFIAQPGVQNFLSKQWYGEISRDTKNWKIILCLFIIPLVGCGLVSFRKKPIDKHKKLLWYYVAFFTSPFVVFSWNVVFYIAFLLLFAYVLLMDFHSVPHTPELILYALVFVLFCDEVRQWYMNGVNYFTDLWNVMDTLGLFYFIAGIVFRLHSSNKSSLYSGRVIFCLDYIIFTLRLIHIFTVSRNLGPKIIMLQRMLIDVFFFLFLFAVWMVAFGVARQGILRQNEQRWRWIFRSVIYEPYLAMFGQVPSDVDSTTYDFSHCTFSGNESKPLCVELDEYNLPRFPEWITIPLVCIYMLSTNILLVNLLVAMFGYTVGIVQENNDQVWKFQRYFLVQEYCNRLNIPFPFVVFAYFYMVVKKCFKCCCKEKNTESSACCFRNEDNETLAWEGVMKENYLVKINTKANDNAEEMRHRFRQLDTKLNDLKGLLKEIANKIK

On to `CC(C)[C@@H]1CC[C@@H](C)C[C@H]1NC(=O)Oc1ccc(C(F)(F)F)cc1`, for which the half-inhibitory concentration (IC50) in test [1] stood at 0.7 µM; in test [2], 0.2 µM. In addition, the Efficacy in test [3] is 3.3%; in test [5], 88.9%. In addition, the EC50 in test [4] amounted to 3 µM.
As for `CC(C)[C@@H]1CC[C@@H](C)C[C@H]1NC(=O)NC12CC3CC(CC(C3)C1)C2`, the concentration for half-maximal inhibition (IC50) in test [1] and in test [2] was more than 100 µM in each case. Also, the EC50 in test [6] was 1 µM; in test [4], 11.2 µM. For the same molecule, the Efficacy in test [3] stood at 24.4%; in test [5] it was 159%.
Take `CC(C)[C@@H]1CC[C@@H](C)C[C@H]1NC(=O)Oc1ccc(-c2ccccc2)cc1`: the IC50 in test [1] was found to be 7.4 µM; in test [2], 0.7 µM. Further, the Efficacy in test [3] was 4.4%; in test [5] it was 87.2%. Besides, the EC50 in test [4] was 6.7 µM.
As for `COc1ccc(C(=O)N[C@@H]2C[C@H](C)CC[C@H]2C(C)C)cc1`, the IC50 in test [1] came to 9.6 µM; in test [2], 12.8 µM. Further, the Efficacy in test [3] was 9.6%; in test [5], less than 10%.
As for `CC(C)[C@@H]1CC[C@@H](C)C[C@H]1NC(=O)CCCCCCc1ccccc1`, the IC50 in test [1] and in test [2] was 0.4 µM throughout. Besides, the Efficacy in test [3] is 8%; in test [5], 42.8%. Further, in test [4], the EC50 came out at 0.4 µM.
For the molecule `CC(C)[C@@H]1CC[C@@H](C)C[C@H]1NC(=O)Oc1cccc(Cl)c1`, the IC50 in test [1] came out at 0.5 µM; in test [2], 1.5 µM. For the same molecule, the EC50 in test [6] came to 19.2 µM; in test [4], 30 µM. Besides, the values for the Efficacy in test [3] and in test [5] were 22.6% and 309%, respectively.
Turning to `CCCCCCCC/C=C\CCCCCCCC(=O)N[C@@H]1C[C@H](C)CC[C@H]1C(C)C`, the IC50 is more than 100 µM in test [1] and 60.6 µM in test [2]. The Efficacy in test [3] was 4.4%; in test [5] it was less than 10%.
Regarding `CC(C)[C@@H]1CC[C@@H](C)C[C@H]1NC(=O)NCCc1c[nH]c2ccc(O)cc12`, the values for the IC50 in test [1] and in test [2] were 31 µM and 15.8 µM, respectively. For the same molecule, the EC50 in test [6] is 52.2 µM. Besides, the Efficacy was 12.7% in test [3] and less than 10% in test [5].
On to `Cc1ccc(C(=O)N[C@@H]2C[C@H](C)CC[C@H]2C(C)C)cc1`, for which the concentration for half-maximal inhibition (IC50) amounted to 2.5 µM in test [1] and 2.2 µM in test [2]. The Efficacy in test [3] is 5.4%; in test [5] it was less than 10%.
For `Cc1ccc(OC(=O)N[C@@H]2C[C@H](C)CC[C@H]2C(C)C)cc1`, the IC50 in test [1] turned out to be 0.7 µM; in test [2], 1.1 µM. In addition, the results for the Efficacy in test [3] and in test [5] were 3.4% and 73.9%, respectively. In addition, in test [4], the EC50 is 0.7 µM.
For `CC(C)[C@@H]1CC[C@@H](C)C[C@H]1NC(=O)Oc1ccc(C(C)(C)C)cc1`, the IC50 came to 0.08 µM in test [1] and 0.1 µM in test [2]. In addition, the half-maximal effective concentration (EC50) in test [6] came to 18.3 µM; in test [4], 11.7 µM. For the same molecule, the Efficacy in test [3] was found to be 23.8%; in test [5] it was 76%.
For `CC(C)[C@@H]1CC[C@@H](C)C[C@H]1NC(=O)Oc1cccc(C(C)(C)C)c1`, the IC50 in test [1] is 3.3 µM; in test [2] it was 5.9 µM. Moreover, the EC50 in test [6] was 5.8 µM; in test [4], 36.7 µM. Moreover, the Efficacy in test [3] is 16.3%; in test [5], 273%.
With `CC(C)[C@@H]1CC[C@@H](C)C[C@H]1NC(=O)Oc1cccc(C(F)(F)F)c1`, the IC50 turned out to be 0.6 µM in test [1] and 0.3 µM in test [2]. Moreover, the Efficacy in test [3] turned out to be 7.4%; in test [5], 220%. In addition, the EC50 in test [4] was found to be 13.8 µM.
On to `COc1cc(CNC(=O)N[C@@H]2C[C@H](C)CC[C@H]2C(C)C)ccc1O`, for which the IC50 in test [1] worked out at 19.8 µM; in test [2], 30.5 µM. Besides, in test [6], the EC50 came to 0.23 µM. Moreover, the figures for the Efficacy in test [3] and in test [5] were 63.2% and less than 10%, respectively.
As to `CC(C)[C@@H]1CC[C@@H](C)C[C@H]1NC(=O)c1cccc(Cl)c1`, the IC50 in test [1] came to 2.1 µM; in test [2] it was 2.8 µM. Moreover, in test [6], the EC50 was 7.6 µM. In addition, the Efficacy in test [3] was 41.9%; in test [5] it was less than 10%.
Consider `CC(C)[C@@H]1CC[C@@H](C)C[C@H]1NC(=O)c1ccc(Cl)cc1`, for which the IC50 in test [1] was determined as 1.6 µM; in test [2], 0.7 µM. The EC50 was 4.1 µM in test [6] and 40.2 µM in test [4]. Further, the figures for the Efficacy in test [3] and in test [5] were 53.8% and 223%, respectively.
Regarding `COc1ccc(OC(=O)N[C@@H]2C[C@H](C)CC[C@H]2C(C)C)cc1`, the IC50 in test [1] amounted to 2.6 µM; in test [2], 2.2 µM. For the same molecule, the results for the EC50 in test [6] and in test [4] were 53.8 µM and 3.2 µM, respectively. Moreover, the Efficacy is 46.6% in test [3] and 135% in test [5].
With `CC(C)[C@@H]1CC[C@@H](C)C[C@H]1NC(=O)Oc1ccc(Cl)cc1`, the IC50 came to 4.1 µM in test [1] and 0.8 µM in test [2]. Besides, the values for the EC50 in test [6] and in test [4] were 42.8 µM and 7.1 µM, respectively. The Efficacy came to 15.1% in test [3] and 181% in test [5].
For the molecule `CC(C)[C@@H]1CC[C@@H](C)C[C@H]1NC(=O)c1ccc(-c2ccccc2)cc1`, the IC50 in test [1] worked out at 0.05 µM; in test [2] it was 0.02 µM. For the same molecule, the Efficacy in test [3] stood at 7.8%; in test [5], 34.7%. Further, in test [4], the EC50 worked out at 4.1 µM. For the same molecule, the Activity in test [7] worked out at 58576 a.u; in test [8] it was 9770 a.u.
As for `CC(C)[C@@H]1CC[C@@H](C)C[C@H]1NC(=O)CCCCCCCc1ccccc1`, the IC50 in test [1] was 0.5 µM; in test [2], 0.4 µM. For the same molecule, the values for the Efficacy in test [3] and in test [5] were 5.5% and 67%, respectively. Besides, in test [4], the EC50 is 26.7 µM.
On to `CC(C)[C@@H]1CC[C@@H](C)C[C@H]1NC(=O)Oc1cccc(-c2ccccc2)c1`, for which the figures for the IC50 in test [1] and in test [2] were 1.5 µM and 0.05 µM, respectively. Moreover, the EC50 in test [6] came to 7.1 µM; in test [4], 31 µM. The Efficacy in test [3] was 50.9%; in test [5] it was 282%.
For `CC(C)[C@@H]1CC[C@@H](C)C[C@H]1NC(=O)c1ccc(C(C)(C)C)cc1`, the IC50 came out at 60.8 µM in test [1] and 97.6 µM in test [2]. For the same molecule, the EC50 in test [6] is 0.25 µM; in test [4] it was 4.9 µM. Also, the Efficacy in test [3] worked out at 27.4%; in test [5], 138%.
